Experimental data taken from ChEMBL document CHEMBL1938297, “Synthesis, radiofluorination and pharmacological evaluation of a fluoromethyl spirocyclic PET tracer for central σ1 receptors and comparison with fluoroalkyl homologs” (Bioorg Med Chem, 2012).

Experiments:
[1] = tested on: Mus musculus; test: Biodistribution in CD1 mouse thymus at 300 kBq, iv after 60 mins by gamma counting; format: ADME, organism-based; conditions: in vivo, 1 h
Procedure, shortened: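 Female CD-1 mice received 300 kBq of the radiotracer i.v.; 3–6 animals per time point were anaesthetised at 5, 30, 60 or 120 min p.i. Blood and urine were collected, animals were killed by cervical dislocation, and organs were dissected and weighed. Activity was counted in a calibrated gamma counter and expressed as % injected dose per g wet tissue, mean with SD.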

[2] = tested on: Mus musculus; test: Biodistribution in CD1 mouse gonads at 300 kBq, iv after 30 mins by gamma counting; format: ADME, organism-based, Gonad; conditions: in vivo, 0.5 h
Procedure, shortened: (§1)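 Female CD-1 mice received [18F]1 (300 kBq) i.v.; 3–6 animals per time point anesthetized at 5, 30, 60 or 120 min p.i., blood and urine collected, animals euthanized by cervical dislocation, organs dissected and weighed. Radioactivity counted in a calibrated gamma counter; % ID/g = tissue counts / initial dose counts / tissue weight; means with SD.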

[3] = tested on: Heart; test: Biodistribution in CD1 mouse heart at 300 kBq, iv after 30 mins by gamma counting; format: ADME, organism-based; conditions: in vivo, 0.5 h
Procedure, shortened: (§2)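 Female CD-1 mice received the 18F tracer iv at 300 kBq in 0.9% NaCl containing 5% ethanol; 3–6 animals per time point (5, 30, 60, 120 min p.i.). Animals anaesthetized, blood and urine collected, killed by cervical luxation, organs dissected and weighed, counted in calibrated gamma counter. %ID/g = tissue counts / initial dose counts / tissue weight; mean with SD.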

[4] = tested on: Spleen; test: Biodistribution in CD1 mouse spleen at 300 kBq, iv after 30 mins by gamma counting; format: ADME, organism-based; conditions: in vivo, 0.5 h; procedure, shortened: as §2
[5] = Chemical stability of the compound in phosphate-saline solution at pH 7.2 assessed as compound remaining after 2 hrs by radio-HPLC/TLC analysis; format: physicochemical; conditions: read-out: Stability
Procedure, shortened: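 Radiotracer incubated 120 min at 40 °C in 0.9% NaCl (pH 7.2), phosphate-saline (0.1 M sodium phosphate, 0.15 M NaCl, pH 7.2) or 0.01 M TRIS–HCl (pH 7.4 at 21 °C). Aliquots were taken at set times and analysed by radio-TLC on silica and by gradient radio-HPLC on RP-18 (MeCN/20 mM ammonium acetate, 254 nm), giving % unchanged tracer; n = 2.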

[6] = tested on: Mus musculus; test: Biodistribution in CD1 mouse thymus at 300 kBq, iv after 30 mins by gamma counting; format: ADME, organism-based; conditions: in vivo, 0.5 h; procedure, shortened: as §2
[7] = tested on: Mus musculus; test: Biodistribution in CD1 mouse gonads at 300 kBq, iv after 5 mins by gamma counting; format: ADME, organism-based, Gonad; conditions: in vivo; procedure, shortened: as §1
[8] = n-Octanol-phosphate-saline solution partition coefficient, log D of the compound at pH 7.2 by shake-flask method; format: physicochemical
Procedure, shortened: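 Shake-flask distribution of the radioligand between n-octanol and aqueous buffer at pH 7.2, either phosphate buffer or phosphate-saline; n = 3.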

[9] = tested on: Femur; test: Biodistribution in CD1 mouse femur at 300 kBq, iv after 60 mins by gamma counting; format: ADME, organism-based; conditions: in vivo, 1 h; procedure, shortened: as §1
[10] = tested on: Urinary bladder; test: Biodistribution in CD1 mouse bladder at 300 kBq, iv after 120 mins by gamma counting; format: ADME, organism-based; conditions: in vivo, 2 h; procedure, shortened: as §1
[11] = tested on: Brain; test: Biodistribution in CD1 mouse brain at 300 kBq, iv after 60 mins by gamma counting; format: ADME, organism-based; conditions: in vivo, 1 h; procedure, shortened: as §1
[12] = tested on: Muscle tissue; test: Biodistribution in CD1 mouse muscle at 300 kBq, iv after 5 mins by gamma counting; format: ADME, organism-based; conditions: in vivo; procedure, shortened: as §2
[13] = tested on: Mus musculus; test: Biodistribution in CD1 mouse thalmic nuclei in brain saggital section at 24 MBq, iv at 45 mins by autoradiography; format: ADME, organism-based; conditions: in vivo, 0.75 h
Procedure, shortened: (§3)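 Ex vivo autoradiography: female CD-1 mouse given 18F tracer iv (24 MBq), killed 45 min p.i.; brain hemispheres frozen in isopentane (−35 °C), 12 µm sagittal cryostat sections thaw-mounted, air-dried and exposed to 18F-sensitive phosphor screens. Regional uptake compared with anterior olfactory bulb as nontarget region (target-to-nontarget ratio).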

[14] = tested on: Cerebellum; test: Biodistribution in CD1 mouse cerebellum at 300 kBq, iv after 30 mins by gamma counting; format: ADME, organism-based; conditions: in vivo, 0.5 h; procedure, shortened: as §1
[15] = tested on: Stomach; test: Biodistribution in CD1 mouse stomach at 300 kBq, iv after 30 mins by gamma counting; format: ADME, organism-based; conditions: in vivo, 0.5 h; procedure, shortened: as §2
[16] = tested on: Muscle tissue; test: Biodistribution in CD1 mouse muscle at 300 kBq, iv after 30 mins by gamma counting; format: ADME, organism-based; conditions: in vivo, 0.5 h; procedure, shortened: as §2
[17] = tested on: Liver; test: Biodistribution in CD1 mouse liver at 300 kBq, iv after 60 mins by gamma counting; format: ADME, organism-based; conditions: in vivo, 1 h; procedure, shortened: as §2
[18] = tested on: Urinary bladder; test: Biodistribution in CD1 mouse bladder at 300 kBq, iv after 5 mins by gamma counting; format: ADME, organism-based; conditions: in vivo; procedure, shortened: as §1
[19] = tested on: Liver; test: Biodistribution in CD1 mouse liver at 300 kBq, iv after 120 mins by gamma counting; format: ADME, organism-based; conditions: in vivo, 2 h; procedure, shortened: as §2
[20] = tested on: Striatum; test: Biodistribution in CD1 mouse striatum in brain saggital section at 24 MBq, iv at 45 mins by autoradiography; format: ADME, organism-based; conditions: in vivo, 0.75 h; procedure, shortened: as §3
[21] = tested on: Mus musculus; test: Biodistribution in CD1 mouse small intestine at 300 kBq, iv after 30 mins by gamma counting; format: ADME, organism-based; conditions: in vivo, 0.5 h; procedure, shortened: as §2
[22] = tested on: Kidney; test: Biodistribution in CD1 mouse kidney at 300 kBq, iv after 30 mins by gamma counting; format: ADME, organism-based; conditions: in vivo, 0.5 h; procedure, shortened: as §2
[23] = tested on: Mus musculus; test: Biodistribution in CD1 mouse facial nucleus in brain saggital section at 24 MBq, iv at 45 mins by autoradiography; format: ADME, organism-based; conditions: in vivo, 0.75 h
Procedure, shortened: (§4)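 Female CD-1 mouse given [18F]1 (24 MBq) i.v. and sacrificed at 45 min. Brain hemispheres frozen in isopentane (−35 °C), cut into 12 µm sagittal cryosections, thaw-mounted, air-dried and exposed to 18F-sensitive storage phosphor screens. Anterior olfactory bulb served as nontarget region for target-to-nontarget ratios.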

[24] = tested on: Femur; test: Biodistribution in CD1 mouse flushed femur at 300 kBq, iv after 120 mins by gamma counting; format: ADME, organism-based; conditions: in vivo, 2 h; procedure, shortened: as §1
[25] = tested on: Blood; test: Biodistribution in CD1 mouse blood at 300 kBq, iv after 5 mins by gamma counting; format: ADME, organism-based; conditions: in vivo; procedure, shortened: as §1
[26] = tested on: Cerebellum; test: Biodistribution in CD1 mouse cerebellum at 300 kBq, iv after 60 mins by gamma counting; format: ADME, organism-based; conditions: in vivo, 1 h; procedure, shortened: as §1
[27] = tested on: Cerebellum; test: Biodistribution in CD1 mouse cerebellum at 300 kBq, iv after 120 mins by gamma counting; format: ADME, organism-based; conditions: in vivo, 2 h; procedure, shortened: as §1
[28] = tested on: Mus musculus; test: Biodistribution in CD1 mouse dorsolateral periaqueductal gray in brain saggital section at 24 MBq, iv at 45 mins by autoradiography; format: ADME, organism-based; conditions: in vivo, 0.75 h; procedure, shortened: as §4
[29] = tested on: Mus musculus; test: Biodistribution in CD1 mouse small intestine at 300 kBq, iv after 120 mins by gamma counting; format: ADME, organism-based; conditions: in vivo, 2 h; procedure, shortened: as §2
[30] = tested on: Heart; test: Biodistribution in CD1 mouse heart at 300 kBq, iv after 5 mins by gamma counting; format: ADME, organism-based; conditions: in vivo; procedure, shortened: as §2
[31] = tested on: Pancreas; test: Biodistribution in CD1 mouse pancreas at 300 kBq, iv after 120 mins by gamma counting; format: ADME, organism-based; conditions: in vivo, 2 h; procedure, shortened: as §2
[32] = tested on: Mus musculus; test: Biodistribution in CD1 mouse adrenals at 300 kBq, iv after 5 mins by gamma counting; format: ADME, organism-based, Adrenal gland; conditions: in vivo; procedure, shortened: as §1
[33] = Metabolic stability in CD1 mouse brain homogenate assessed as compound remaining at 191 MBq, iv after 60 mins by radio-HPLC/TLC analysis; format: ADME, organism-based; conditions: read-out: Stability
Procedure, shortened: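 Female CD-1 mice were injected with the radiotracer via the tail vein and killed at 30 or 60 min p.i. Whole brains (n = 2 per time) were homogenised in 50 mM TRIS–HCl pH 7.4 at 4 °C and extracted twice with ice-cold acetonitrile. Concentrated extracts were analysed by radio-HPLC and radio-TLC to give % parent versus radiometabolites.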

[34] = tested on: Mus musculus; test: Biodistribution in CD1 mouse gonads at 300 kBq, iv after 60 mins by gamma counting; format: ADME, organism-based, Gonad; conditions: in vivo, 1 h; procedure, shortened: as §1

[18F]CC1OC2(CCN(Cc3ccccc3)CC2)c2ccccc21 (centres undefined)
Drug uptake [1]: 2.5 % ID/g
Drug uptake [2]: 4.75 % ID/g
Drug uptake [3]: 4.57 % ID/g
Drug uptake [4]: 8.85 % ID/g
remaining at 2 h [5]: 96.5%
Drug uptake [6]: 4.83 % ID/g
Drug uptake [7]: 3.26 % ID/g
logD [8]: 2.39
Drug uptake [9]: 1.75 % ID/g
Drug uptake [10]: 5.58 % ID/g
Drug uptake [11]: 2.99 % ID/g
Drug uptake [12]: 2.12 % ID/g
Drug uptake [13]: Active
Drug uptake [14]: 6.27 % ID/g
Drug uptake [15]: 3.52 % ID/g
Drug uptake [16]: 1.67 % ID/g
Drug uptake [17]: 3.98 % ID/g
Drug uptake [18]: 1.51 % ID/g
Drug uptake [19]: 3.95 % ID/g
Drug uptake [20]: Active
Drug uptake [21]: 18.82 % ID/g
Drug uptake [22]: 9.61 % ID/g
Drug uptake [23]: Active
Drug uptake [24]: 1.29 % ID/g
Drug uptake [25]: 0.73 % ID/g
Drug uptake [26]: 4.27 % ID/g
Drug uptake [27]: 4.02 % ID/g
Drug uptake [28]: Active
Drug uptake [29]: 25.9 % ID/g
Drug uptake [30]: 7.33 % ID/g
Drug uptake [31]: 11.99 % ID/g
Drug uptake [32]: 13.29 % ID/g
remaining at 1 h [33]: 79%
Drug uptake [34]: 3.28 % ID/g
